From paper PMC2857556 (Cytoskeleton (Hoboken, N.J.), 2010)
Where two headings read alike, the source gives them in different places. Blank lines part the entries; values can stand above or below the molecule they belong to. No end group written: not given here.

Key:
[1] = target: Rabbit skeletal muscle actin, monomeric (G-actin) (rabbit) (UniProt P68135); assay: inhibition of nucleotide exchange on actin
[2] = target: Rabbit skeletal muscle actin, monomeric (G-actin) (rabbit) (UniProt P68135); assay: inhibition of nucleotide exchange on actin; remark: listed apart in the source
actin = assay: Steady state actin critical concentration; type: biochemical; settings: for steady state critical concentration for actin assembly (Cc): saturating Srv2 or WH2 peptide, actin alone Cc = 0.21
[3] = Fluorescence-monitored urea denaturation; type: physicochemical
Method in brief: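 Full-length 6xHis-tagged wild type and mutant Srv2 were expressed in E. coli BL21-RP (DE3), purified by IMAC then Superose 6 gel filtration in 20 mM Tris pH 8.0, 50 mM NaCl, 1 mM DTT, and stored at -80°C. Unfolding was followed by fluorescence as a function of urea concentration, with fluorescence normalized.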

[4] = system: Cof1-bound ADP-actin monomers; assay: Nucleotide exchange on Cof1-bound ADP-actin monomers; type: biochemical, rabbit
Method in brief: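 Rabbit muscle ADP-actin (2 μM) was kept in G-buffer without ATP (10 mM Tris pH 7.5, 0.2 mM CaCl2, 0.2 mM DTT). It was mixed with 20 mM Tris pH 8.0, 50 mM NaCl, alone or containing Cof1 and/or varying full-length Srv2 (yeast profilin from E. coli where used), then added to ε-ATP. The fluorescence rise at 350/410 nm was monitored for at least 600 s.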

F-actin [5] = assay: Pi release assay of steady state actin filament turnover in the presence of Cof1; type: biochemical, rabbit; settings: 8 μM actin, 25°C
Method in brief: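 Cof1 and full-length Srv2 were premixed with 2 mM MgCl2, 0.5 mM ATP, 50 mM KCl, 0.2 mM MESG and 0.1 units PNP. Rabbit muscle actin monomers were added to start polymerization. Once the reaction reached steady state, Pi release was read for 15 min. After path-length correction, steady-state slopes were obtained by linear fit.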

G-actin = assay: Interaction of WH2 peptides with G-actin; type: binding
F-actin [6] = assay: F-actin co-sedimentation; type: binding; settings: co-sedimentation assays, data not shown
NBD-labeled G-actin = settings: ref Mattila et al., 2004; cited from earlier work

Kd [1]: 1500 nM | Kd [2]: 1400 nM
Molecule: Srv2/CAP WH2 peptide (a.a. 295-349), wild type (from UniProt P17555 295-349) (domain or fragment)

Molecule: Srv2-WT: full-length 6xHis-tagged wild type yeast Srv2/CAP protein purified from E. coli
steady state critical concentration for actin assembly (Cc) (actin; data not shown): 2.4 µM | increase of critical concentration versus actin alone (actin; versus actin alone, data not shown): 10 fold | folding / stability by urea denaturation (in words) [3]: folded correctly | urea concentration of unfolding [3]: ~ 5 M urea | Srv2 concentration of peak effect on nucleotide exchange rate ([4]; 2 μM ADP-G-actin, 5 μM Cof1, 25°C (Fig. 7A)): 300 to 400 nM | effect on actin turnover (Pi release) (in words) (F-actin [5]; 4 μM Cof1, 0-500 nM protein): increased the rate of turnover in a concentration-dependent manner | rate increase of actin turnover (Pi release), peak (F-actin [5]; 4 μM Cof1, Srv2 0-500 nM, 360 nm (Fig. 8A)): 4 fold

Molecule: 306-349: WH2 domain-containing peptide of Srv2, a.a. 306-349 (GIGAVFAELNQGENITKGLKKVDKSQQTHKNPELRQSSTVSSTG; UniProt P17555 306-349, looked up, fragment)
interaction with G-actin (in words) (G-actin): both WH2 peptides interacted with G-actin | binding affinity for F-actin (in words) (F-actin [6]): Neither WH2 peptide showed any detectable binding affinity for F-actin

Molecule: WH2 peptide: 6xHis-tagged WH2 domain of S. cerevisiae Srv2, a.a. 295-349, purified from E. coli (TPATSSDANKGGIGAVFAELNQGENITKGLKKVDKSQQTHKNPELRQSSTVSSTG; also: 6xHis tag, end not given here)
effect on steady state critical concentration (in words) (actin; actin + WH2 versus actin alone): did not alter the steady state critical concentration for actin assembly | steady state critical concentration for actin assembly (Cc) (actin; data not shown): 0.26 µM | interaction with G-actin (in words) (G-actin): both WH2 peptides interacted with G-actin | binding affinity for F-actin (in words) (F-actin [6]): Neither WH2 peptide showed any detectable binding affinity for F-actin

B1: profilin: Yeast profilin (Pfy1) purified from E. coli (protein, UniProt P07274 1-126, looked up)
Profilin: MSWQAYTDNLIGTGKVDKAVIYSRAGDAVWATSGGLSLQPNEIGEIVQGFDNPAGLQSNGLHIQGQKFMLLRADDRSIYGRHDAEGVVCVRTKQTVIIAHYPPTVQAGEATKIVEQLADYLIGVQY
effect on nucleotide exchange on Cof1-bound ADP-actin, protein alone (in words) ([4]; 2 μM ADP-G-actin, 5 μM Cof1, 50 μM ε-ATP, 25°C): no detectable activity | effect of profilin on Srv2-WT promotion of nucleotide exchange (in words) ([4]; 5 μM yeast profilin with 400 nM full-length Srv2-WT, 5 μM Cof1 (Fig. 7F)): does not enhance Srv2’s effects

B2: fragment of Srv2/CAP containing the WH2 domain (a.a. 253-373): purified fragment of Srv2/CAP from an earlier study (Mattila et al., 2004) (protein, UniProt P17555 253-373, looked up, fragment)
chain: MAQSTKNTGATSSPSPASATAAPAPPPPPPAPPASVFEISNDTPATSSDANKGGIGAVFAELNQGENITKGLKKVDKSQQTHKNPELRQSSTVSSTGSKSGPPPRPKKPSTLKTKRPPRKE
binding affinity for NBD-labeled G-actin (in words) (NBD-labeled G-actin): no detectable binding affinity for NBD-labeled G-actin
